# Source: ChEMBL document CHEMBL1671628, “Cell density and cell aging as factors modulating antifungal resistance of Candida albicans biofilms” (2008)
# Tests used:
# Candida albicans [1] = experiment: Antifungal activity against 48 hrs cultures of 10^7 cells/ml Candida albicans ATCC 90028 planktonic cells by XTT reduction method; format: functional; settings: ATCC 90028, 48 h
# Method in brief: (§1)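 Age-matched planktonic cultures were grown from the same 1 × 10^7 cells/ml YNB + 100 mM glucose suspension under the biofilm conditions for 24 or 48 h. They were tested against twofold drug dilutions by XTT reduction (3 h at 37°C in the dark, A490 minus blank). MIC50 is 50% reduction vs drug-free control.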
# Candida albicans [2] = experiment: Antifungal activity against 10^5 cells/ml wild-type Candida albicans BF-1 by EUCAST method; format: functional
# Method in brief: (§2)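 EUCAST AFST planktonic broth microdilution: RPMI 1640 plus 2% glucose, inoculum 0.5 × 10^5 to 2.5 × 10^5 cells/ml, twofold drug dilutions. Performed on three different occasions.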
# Candida albicans [3] = experiment: Antifungal activity against 10^7 cells/ml Candida albicans ATCC 90028 planktonic cells by XTT reduction assay; format: functional
# Method in brief: (§3)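 High-density planktonic suspensions (10^7 or 10^8 cells/ml) added to serially double-diluted drugs as in the NCCLS setup, run in parallel in RPMI 1640 + 2% glucose and YNB + 100 mM glucose. Viability read by XTT (1 mg/ml) with menadione (0.4 mM stock, 5:1), 3 h dark at 37°C, A490 minus blank wells. MIC50 = lowest concentration giving 50% reduction versus drug-free control.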
# Candida albicans [4] = experiment: Antifungal activity against 10^3 cells/ml Candida albicans ATCC 90028 by NCCLS method; format: functional
# Method in brief: (§4)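 Planktonic broth microdilution per NCCLS (CLSI): inoculum from 24-h SDA cultures adjusted to 0.5 McFarland at 520 nm, diluted in RPMI 1640 to about 0.5 × 10^3 to 2.5 × 10^3 cells/ml. Cells exposed to twofold drug dilutions, incubated 35°C for 48 h, then MIC read. Three separate occasions.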
# Candida albicans [5] = experiment: Antifungal activity against 48 hrs cultures of 10^7 cells/ml biofilm-derived Candida albicans BF-1 planktonic cells hrs by XTT reduction method; format: functional; settings: BF-1, 48 h
# Method in brief: (§5)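 Biofilms grown from 1 × 10^7 cells/ml (YNB + 100 mM glucose, 1.5 h adherence, 37°C, 75 rpm) for 24 or 48 h, washed, scraped and moved to wells of serially double-diluted drugs. Incubated with drug 24 or 48 h, then XTT–menadione read at 490 nm. MIC50 = 50% reduction versus drug-free control.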
# Candida albicans [6] = experiment: Antifungal activity against 24 hrs cultures of 10^7 cells/ml Candida albicans SC5314 biofilms by XTT reduction assay; format: functional; settings: SC5314, 24 h
# Method in brief: (§6)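 Washed late-exponential cells at 1 × 10^7 cells/ml in YNB + 100 mM glucose were adhered 1.5 h at 37°C with shaking at 75 rpm, washed, then grown 24 or 48 h at 37°C, 75 rpm. Biofilms were washed and exposed 24 or 48 h at 37°C to twofold dilutions in RPMI + 2% glucose. Read by XTT at A490. MIC50 is 50% reduction vs drug-free control. Three experiments, four replicates.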
# Candida albicans [7] = experiment: Antifungal activity against 48 hrs cultures of 10^8 cells/ml wild-type Candida albicans BF-1 biofilms by XTT reduction assay; settings: BF-1, 48 h
# Candida albicans [8] = experiment: Antifungal activity against 10^5 cells/ml Candida albicans ATCC 90028 by EUCAST method; format: functional; method in brief: as §2
# Candida albicans [9] = experiment: Antifungal activity against 48 hrs cultures of 10^8 cells/ml Candida albicans ATCC 90028 biofilms by XTT reduction assay; settings: ATCC 90028, 48 h
# Candida albicans [10] = experiment: Antifungal activity against 10^3 cells/ml Candida albicans SC5314 by NCCLS method; format: functional; method in brief: as §4
# Candida albicans [11] = experiment: Antifungal activity against 24 hrs cultures of 10^7 cells/ml Candida albicans ATCC 90028 planktonic cells by XTT reduction method; format: functional; settings: ATCC 90028, 24 h
# Method in brief: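 Standard 1 × 10^7 cells/ml suspension in YNB + 100 mM glucose propagated planktonically 24 h alongside age-matched biofilms, then exposed to twofold drug dilutions. Metabolic activity read by XTT–menadione reduction, 3 h dark, 37°C, A490 background-subtracted. MIC50 is the 50% reduction point versus drug-free control.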
# Candida albicans [12] = experiment: Antifungal activity against 10^3 cells/ml wild-type Candida albicans BF-1 by NCCLS method; format: functional; method in brief: as §4
# Candida albicans [13] = experiment: Antifungal activity against 24 hrs cultures of 10^7 cells/ml Candida albicans BF-1 planktonic cells by XTT reduction method; format: functional; settings: BF-1, 24 h; method in brief: as §1
# Candida albicans [14] = experiment: Antifungal activity against 24 hrs cultures of 10^7 cells/ml Candida albicans ATCC 90028 biofilms by XTT reduction method; format: functional; settings: ATCC 90028, 24 h; method in brief: as §6
# Candida albicans [15] = experiment: Antifungal activity against 10^8 cells/ml Candida albicans SC5314 planktonic cells by XTT reduction assay; format: functional; method in brief: as §3
# Candida albicans [16] = experiment: Antifungal activity against 10^8 cells/ml Candida albicans ATCC 90028 planktonic cells by XTT reduction assay; format: functional; method in brief: as §3
# Candida albicans [17] = experiment: Antifungal activity against 10^7 cells/ml wild-type Candida albicans BF-1 planktonic cells by XTT reduction assay; format: functional; method in brief: as §3
# Candida albicans [18] = experiment: Antifungal activity against 48 hrs cultures of 10^7 cells/ml Candida albicans BF-1 planktonic cells by XTT reduction method; format: functional; settings: BF-1, 48 h; method in brief: as §1
# Candida albicans [19] = experiment: Antifungal activity against 10^8 cells/ml wild-type Candida albicans BF-1 planktonic cells by XTT reduction assay; format: functional
# Method in brief: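 Planktonic suspensions at 1 × 10^8 cells/ml added to twofold serial drug dilutions in 96-well plates (NCCLS format). Run in parallel in RPMI 1640 + 2% glucose and YNB + 100 mM glucose. Readout by XTT reduction: XTT–menadione in PBS, 3 h at 37°C in the dark, A490 minus blank. MIC50 is 50% reduction vs drug-free control.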
# Candida albicans [20] = experiment: Antifungal activity against 24 hrs cultures of 10^7 cells/ml Candida albicans ATCC 90028 biofilms by XTT reduction assay; format: functional; settings: ATCC 90028, 24 h; method in brief: as §6
# Candida albicans [21] = experiment: Antifungal activity against 24 hrs cultures of 10^7 cells/ml Candida albicans BF-1 biofilms by XTT reduction method; format: functional; settings: BF-1, 24 h; method in brief: as §6
# Candida albicans [22] = experiment: Antifungal activity against 24 hrs cultures of 10^7 cells/ml biofilm-derived Candida albicans BF-1 planktonic cells hrs by XTT reduction method; format: functional; settings: BF-1, 24 h
# Method in brief: (§7)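 Biofilms grown 24 or 48 h from 1 × 10^7 cells/ml were washed, scraped and transferred into plates of twofold serially diluted drugs. They were incubated 24 or 48 h. MIC was read by XTT reduction (3 h at 37°C in the dark, A490 minus blank) as 50% reduction vs drug-free control.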
# Candida albicans [23] = experiment: Antifungal activity against 48 hrs cultures of 10^7 cells/ml biofilm-derived Candida albicans ATCC 90028 planktonic cells hrs by XTT reduction method; format: functional; settings: ATCC 90028, 48 h; method in brief: as §7
# Candida albicans [24] = experiment: Antifungal activity against 24 hrs cultures of 10^7 cells/ml wild-type Candida albicans BF-1 biofilms by XTT reduction assay; format: functional; settings: BF-1, 24 h; method in brief: as §6
# Candida albicans [25] = experiment: Antifungal activity against 48 hrs cultures of 10^7 cells/ml Candida albicans ATCC 90028 biofilms by XTT reduction method; format: functional; settings: ATCC 90028, 48 h; method in brief: as §6
# Candida albicans [26] = experiment: Antifungal activity against 48 hrs cultures of 10^7 cells/ml Candida albicans BF-1 biofilms by XTT reduction method; format: functional; settings: BF-1, 48 h; method in brief: as §6
# Candida albicans [27] = experiment: Antifungal activity against 24 hrs cultures of 10^7 cells/ml biofilm-derived Candida albicans ATCC 90028 planktonic cells hrs by XTT reduction method; format: functional; settings: ATCC 90028, 24 h; method in brief: as §5
# Candida albicans [28] = experiment: Ratio of MIC for 10^8 cells/ml wild-type Candida albicans BF-1 to MIC for 10^7 cells/ml wild-type Candida albicans BF-1 grown as planktonic cells; format: functional; method in brief: as §3
Compound,MIC (Candida albicans [1]),MIC (Candida albicans [2]),MIC (Candida albicans [3]),MIC (Candida albicans [4]),MIC (Candida albicans [5]),MIC (Candida albicans [6]),MIC (Candida albicans [7]),MIC (Candida albicans [8]),MIC (Candida albicans [9]),MIC (Candida albicans [10]),MIC (Candida albicans [11]),MIC (Candida albicans [12]),MIC (Candida albicans [13]),MIC (Candida albicans [14]),MIC (Candida albicans [15]),MIC (Candida albicans [16]),MIC (Candida albicans [17]),MIC (Candida albicans [18]),MIC (Candida albicans [19]),MIC (Candida albicans [20]),further results
CC[C@H](C)C[C@H](C)CCCCCCCCC(=O)N[C@H]1C[C@@H](O)[C@@H](NCCN)NC(=O)[C@@H]2[C@@H](O)CCN2C(=O)[C@H]([C@H](O)CCN)NC(=O)[C@H]([C@H](O)[C@@H](O)c2ccc(O)cc2)NC(=O)[C@@H]2C[C@@H](O)CN2C(=O)[C@H]([C@@H](C)O)NC1=O [CASPOFUNGIN],0.4 µg/mL,0.2 µg/mL,0.2 µg/mL,0.2 µg/mL,0.2 µg/mL,> 100 µg/mL,> 100 µg/mL,0.2 µg/mL,100 µg/mL,0.2 µg/mL,0.2 µg/mL,0.2 µg/mL,0.4 µg/mL,100 µg/mL,0.2 µg/mL,0.2 µg/mL,0.2 µg/mL,0.4 µg/mL,0.4 µg/mL,100 µg/mL,MIC (Candida albicans [21]): > 100 µg/mL; MIC (Candida albicans [22]): 0.4 µg/mL; MIC (Candida albicans [23]): 0.4 µg/mL; MIC (Candida albicans [24]): > 100 µg/mL; MIC (Candida albicans [25]): 100 µg/mL; MIC (Candida albicans [26]): > 100 µg/mL; MIC (Candida albicans [27]): 0.2 µg/mL
CC(=O)N1CCN(c2ccc(OCC3COC(Cn4ccnc4)(c4ccc(Cl)cc4Cl)O3)cc2)CC1 (configuration not stated) [KETOCONAZOLE],> 64 µg/mL,0.125 µg/mL,8 µg/mL,0.125 µg/mL,> 64 µg/mL,> 64 µg/mL,> 64 µg/mL,0.125 µg/mL,64 µg/mL,0.125 µg/mL,8 µg/mL,0.125 µg/mL,16 µg/mL,> 64 µg/mL,> 64 µg/mL,64 µg/mL,16 µg/mL,> 64 µg/mL,> 64 µg/mL,64 µg/mL,MIC (Candida albicans [21]): > 64 µg/mL; MIC (Candida albicans [22]): > 64 µg/mL; MIC (Candida albicans [23]): > 64 µg/mL; Ratio (Candida albicans [28]): 256; MIC (Candida albicans [24]): > 64 µg/mL; MIC (Candida albicans [25]): > 64 µg/mL; MIC (Candida albicans [26]): > 64 µg/mL; MIC (Candida albicans [27]): > 64 µg/mL
C[C@@H]1[C@H](O)[C@@H](C)/C=C/C=C/C=C/C=C/C=C/C=C/C=C/[C@H](O[C@@H]2O[C@H](C)[C@@H](O)[C@H](N)[C@@H]2O)C[C@@H]2O[C@](O)(C[C@@H](O)C[C@@H](O)[C@H](O)CC[C@@H](O)C[C@@H](O)CC(=O)O[C@H]1C)C[C@H](O)[C@H]2C(=O)O [AMPHOTERICIN B],0.46 µg/mL,0.23 µg/mL,0.23 µg/mL,0.23 µg/mL,3.75 µg/mL,32 µg/mL,30 µg/mL,0.23 µg/mL,15 µg/mL,0.23 µg/mL,0.46 µg/mL,0.23 µg/mL,0.93 µg/mL,16 µg/mL,0.46 µg/mL,0.46 µg/mL,0.46 µg/mL,0.93 µg/mL,0.93 µg/mL,15 µg/mL,MIC (Candida albicans [21]): 32 µg/mL; MIC (Candida albicans [22]): 1.87 µg/mL; MIC (Candida albicans [23]): 1.87 µg/mL; MIC (Candida albicans [24]): 30 µg/mL; MIC (Candida albicans [25]): 16 µg/mL; MIC (Candida albicans [26]): 32 µg/mL; MIC (Candida albicans [27]): 0.46 µg/mL
